This note sets out measurements from ChEMBL document CHEMBL1140666, “Synthesis and evaluation of alpha,beta-unsaturated alpha-aryl-substituted fosmidomycin analogues as DXR inhibitors” (Bioorg Med Chem Lett, 2007).

pIC50: −log10 of the molar value.

A short description of this experiment: Inhibition of Escherichia coli DXR. The procedure, abridged: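 Recombinant E. coli DXR was used. Conversion of substrate DOXP to MEP was followed through the reaction's NADPH dependence, and IC50 was derived from this.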

`CC(=O)N(O)C/C=C(\c1ccc(Cl)c(Cl)c1)P(=O)(O)O`: the pIC50 (in general, the negative decadic logarithm of the IC50, by convention in mol/L) is 5.26.
For the molecule `CC(=O)N(O)C/C=C(\Br)P(=O)(O)O`, the pIC50 was 6.35.
`CC(=O)N(O)C/C=C(\c1ccccc1)P(=O)(O)O`: the pIC50 is 5.24.
The result for `CC(=O)N(O)C/C=C(\c1ccc(C#N)cc1)P(=O)(O)O` reads 4.80; that for `CC(=O)N(O)CCCP(=O)(O)O` [FR-900098], 7.49; that for `O=CN(O)CCC(c1ccc(Cl)c(Cl)c1)P(=O)(O)O` (configuration not stated), 7.23.
Under `CC(=O)N(O)C/C=C(/c1cccc([N+](=O)[O-])c1)P(=O)(O)O` stands under 4.52.
The molecule `CC(=O)N(O)C/C=C(/c1cccs1)P(=O)(O)O` had a pIC50 of 4.38.
Molecule `CC(=O)N(O)C/C=C(/c1ccc([N+](=O)[O-])cc1)P(=O)(O)O` had a negative-log IC50 (pIC50) of 4.47.
For `CC(=O)N(O)C/C=C(/c1ccccc1)P(=O)(O)O`, the pIC50 was under 4.52.
For the molecule `CC(=O)N(O)C/C=C(/c1ccsc1)P(=O)(O)O`, the pIC50 is under 4.52.
Molecule `O=CN(O)CCCP(=O)(O)O` [FOSMIDOMYCIN] had a pIC50 of 7.47.
